Activity calls are given as the source filed them. The calls are words filed in the database; no cut-off is given here.
Experiments:
[1] = biological target: T1, Adrenergic receptor alpha-2 (Rattus norvegicus) (UniProt P22086+P19328+P22909); assay: In vitro antagonistic activity against alpha-2 adrenergic receptor in isolated electrically stimulated rat vas deferens (clonidine-induced decrease in twitch height) at 500 uM concentration;IA is Inactive, no antagonism at 500 uM; format: functional
[2] = biological target: T2, Adrenergic receptor alpha-2 (Rattus norvegicus, UniProt P22086+P19328+P22909); assay: Ability to displace [3H]clonidine from alpha-2 adrenergic receptor in rat brain homogenates in vitro; format: tissue-based
T2 sequence (P22086 whole entry): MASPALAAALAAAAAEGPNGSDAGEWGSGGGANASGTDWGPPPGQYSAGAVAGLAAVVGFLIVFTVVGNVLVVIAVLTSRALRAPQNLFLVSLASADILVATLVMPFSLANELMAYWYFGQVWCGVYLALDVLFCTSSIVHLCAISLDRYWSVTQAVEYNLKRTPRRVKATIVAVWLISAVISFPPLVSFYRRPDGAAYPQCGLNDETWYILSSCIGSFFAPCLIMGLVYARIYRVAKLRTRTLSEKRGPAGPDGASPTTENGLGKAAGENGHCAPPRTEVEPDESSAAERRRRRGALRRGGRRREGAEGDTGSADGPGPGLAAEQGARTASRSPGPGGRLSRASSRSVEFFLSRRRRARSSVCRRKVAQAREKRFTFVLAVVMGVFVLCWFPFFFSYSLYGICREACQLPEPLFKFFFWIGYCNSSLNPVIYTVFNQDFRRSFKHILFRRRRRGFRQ
T2 sequence (P19328 whole entry): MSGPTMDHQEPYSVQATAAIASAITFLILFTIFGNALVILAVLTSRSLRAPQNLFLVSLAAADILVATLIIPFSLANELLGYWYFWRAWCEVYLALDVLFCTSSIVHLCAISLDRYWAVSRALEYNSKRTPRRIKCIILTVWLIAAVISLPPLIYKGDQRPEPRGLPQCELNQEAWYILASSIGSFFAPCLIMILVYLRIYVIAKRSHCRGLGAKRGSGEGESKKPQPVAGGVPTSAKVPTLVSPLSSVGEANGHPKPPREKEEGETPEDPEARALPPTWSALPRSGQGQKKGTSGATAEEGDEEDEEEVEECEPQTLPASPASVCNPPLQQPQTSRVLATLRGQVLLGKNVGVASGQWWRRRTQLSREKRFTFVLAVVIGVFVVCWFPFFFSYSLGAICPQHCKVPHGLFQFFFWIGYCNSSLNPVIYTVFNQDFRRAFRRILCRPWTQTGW
T2 sequence (P22909 whole entry): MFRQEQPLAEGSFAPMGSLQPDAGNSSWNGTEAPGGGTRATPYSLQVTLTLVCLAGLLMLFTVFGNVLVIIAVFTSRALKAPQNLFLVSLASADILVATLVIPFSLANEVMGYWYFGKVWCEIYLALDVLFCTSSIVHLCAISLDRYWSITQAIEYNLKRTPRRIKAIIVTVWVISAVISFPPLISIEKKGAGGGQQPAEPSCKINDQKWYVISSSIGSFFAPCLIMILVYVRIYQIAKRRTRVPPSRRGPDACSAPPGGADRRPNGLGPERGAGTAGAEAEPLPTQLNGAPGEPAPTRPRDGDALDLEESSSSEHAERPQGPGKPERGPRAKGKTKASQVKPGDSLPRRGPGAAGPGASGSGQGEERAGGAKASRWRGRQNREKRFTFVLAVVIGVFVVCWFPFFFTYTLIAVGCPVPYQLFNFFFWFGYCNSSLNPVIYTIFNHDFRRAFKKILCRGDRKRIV

Rattus norvegicus [3] = species on record: Rattus norvegicus; assay: Inhibition of [3H]norepinephrine uptake into rat brain synaptosomes in vitro;Values ranges from: 0.01-0.07; format: functional
Procedure, shortened: (§1)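 Male Sprague–Dawley rat (180–240 g) cortex (NE, 5-HT) or striatum (DA) crude P2 synaptosomes in 0.32 M sucrose. Preincubated 5 min at 25 °C with drug in Krebs–Ringer phosphate containing ascorbate, EDTA, nialamide; 0.1 μM final [3H]amine added for 5 min. Stopped by cold saline and GF/B filtration; nonspecific uptake at 4 °C. IC50 with 95% limits computed.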

Mus musculus [4] = assay: Effective dose required for inhibition of tetrabenazine-induced ptosis in mouse by peroral administration;Values ranges from: 1.8-9.3; format: functional; settings: po
Rattus norvegicus [5] = assay: Minimum effective dose required for inhibition of serotonin uptake was determined by PCA method in rat by peroral administration; format: functional; settings: po, read-out: MED
Procedure, shortened: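 Fasted male Sprague–Dawley rats (160–200 g) given test compound orally in water (10 mL/kg) 15 min before p-chloroamphetamine 3 mg/kg ip. Forebrain taken 3 h later, extracted in acidified butanol then heptane/0.1 N HCl. Serotonin in aqueous phase measured fluorometrically after o-phthalaldehyde condensation (excitation 360 nm). Minimum effective dose reported.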

Rattus norvegicus [6] = species on record: Rattus norvegicus; assay: Inhibition of [3H]5-HT uptake into rat brain synaptosomes in vitro;Values ranges from: 0.14-0.22; format: functional; procedure, shortened: as §1
Rattus norvegicus [7] = species on record: Rattus norvegicus; assay: Inhibition of [3H]dopamine uptake into rat brain synaptosomes in vitro;Values ranges from: 0.09-0.18; format: functional; procedure, shortened: as §1
[8] = biological target: T2, Adrenergic receptor alpha-2; assay: In vitro antagonistic activity against alpha-2 adrenergic receptor in isolated electrically stimulated rat vas deferens (clonidine-induced decrease in twitch height); format: functional, tissue-based
[9] = biological target: T1, Adrenergic receptor alpha-2 (Rattus norvegicus); assay: In vitro antagonistic activity against alpha-2 adrenergic receptor in isolated electrically stimulated rat vas deferens (clonidine-induced decrease in twitch height) at 500 uM concentration.;IA is Inactive, no antagonism at 500 uM; format: functional
Rattus norvegicus [10] = species on record: Rattus norvegicus; assay: Inhibition of [3H]norepinephrine uptake into rat brain synaptosomes in vitro;Values ranges from: 8.6-21; format: functional
Procedure, shortened: (§2)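 Male Sprague–Dawley rat cerebral cortex (180–240 g) homogenized in 0.32 M sucrose; crude P2 synaptosomes. Preincubated 5 min at 25 °C in modified Krebs–Ringer phosphate with ascorbic acid, EDTA and nialamide. Uptake run 5 min with 0.1 μM final [3H]-5-HT or [3H]NE, stopped by ice-cold saline and filtration. Nonspecific uptake taken at 4 °C. Scintillation counting; IC50 with 95% confidence limits.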

Rattus norvegicus [11] = species on record: Rattus norvegicus; assay: Inhibition of [3H]5-HT uptake into rat brain synaptosomes in vitro; format: functional; procedure, shortened: as §2
Mus musculus [12] = assay: Effective dose required for inhibition of tetrabenazine-induced ptosis in mouse by peroral administration; format: functional; settings: po
Procedure, shortened: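 Swiss Webster mice; test compound in 0.9% NaCl (10 mL/kg) given po 30 min before ip tetrabenazine methanesulfonate (50 mg/kg, in 0.9% NaCl with moderate heating). Ptosis scored subjectively 30 min after tetrabenazine on a 0–4 scale (0 = complete eye closure, 4 = no closure). ED50 with 95% confidence limits from quantal dose–response analysis.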

Mus musculus [13] = assay: Effective dose required to antagonise clonidine-induced antinociception(ACA) in mouse by peroral administration;Values ranges from: 0.5-3.8; format: functional; settings: po
Rattus norvegicus [14] = species on record: Rattus norvegicus; assay: Inhibition of [3H]dopamine uptake into rat brain synaptosomes in vitro; format: functional
Procedure, shortened: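 Male Sprague–Dawley rat corpus striatum (180–240 g) homogenized in 0.32 M sucrose; P2 synaptosomes. Preincubated 5 min at 25 °C in modified Krebs–Ringer phosphate with ascorbic acid, EDTA and nialamide. Uptake run 5 min with 0.1 μM final [3H]dopamine, ended by cold saline and GF/B filtration. Nonspecific uptake measured at 4 °C. IC50 with 95% confidence limits.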

[15] = biological target: T1, Adrenergic receptor alpha-2 (Rattus norvegicus); assay: In vitro antagonistic activity against alpha-2 adrenergic receptor in isolated electrically stimulated rat vas deferens (clonidine-induced decrease in twitch height)at 500 uM concentration. IA is Inactive, no antagonism at 500 uM; format: functional
[16] = biological target: T1, Adrenergic receptor alpha-2 (Rattus norvegicus); assay: In vitro antagonistic activity against alpha-2 adrenergic receptor in isolated electrically stimulated rat vas deferens (clonidine-induced decrease in twitch height) at 500 uM concentration. IA is Inactive, no antagonism at 500 uM; format: functional

Row | Structure (SMILES) | Ki [2] [nM] | pA2 [8] | also measured
1 | CCN1CCN=C1CC1=C(C)c2ccccc2CC1.Cl | 548 | – | pA2 [1]: inactive
2 | CN(C)CCCN1c2ccccc2CCc2ccccc21 [IMIPRAMINE] | – | – | IC50 (Rattus norvegicus [3]): 30 nM; ED50 (Mus musculus [4]): 4.1 mg/kg; minimal effective dose (Rattus norvegicus [5]): 30 mg/kg; IC50 (Rattus norvegicus [6]): 180 nM; IC50 (Rattus norvegicus [7]): 130 nM
3 | Cl.c1ccc2cc(CC3=NCCN3)ccc2c1 | 48 | 7.67 | –
4 | c1ccc2c(c1)OCC(C1=NCCN1)O2 (centres undefined) [IDAZOXAN] | – | – | IC50 (Rattus norvegicus [10]): 13000 nM; IC50 (Rattus norvegicus [11]): > 30000 nM; minimal effective dose (Rattus norvegicus [5]): > 30 mg/kg; ED50 (Mus musculus [12]): > 30 mg/kg; ED50 (Mus musculus [13]): 1.3 mg/kg; IC50 (Rattus norvegicus [14]): > 30000 nM
5 | Cc1c(CC2=NCCN2)ccc2ccccc12.Cl | 6.6 | 7.35 | –
6 | CC1=C(Cc2ncc[nH]2)CCc2ccccc21 | 88 | 6.92 | –

More lines, main results first:

Row | Ki [2] [nM] | pA2 [8] | Structure (SMILES) | also measured
7 | 76 | 7.19 | C1=C(CC2=NCCN2)Cc2ccccc21.Cl | –
8 | 334 | – | CC1=C(CC2=NCCCN2)CCc2ccccc21.Cl | pA2 [9]: inactive
9 | 436 | – | CC1=C(CC2=NCCN2C)CCc2ccccc21.Cl | pA2 [15]: inactive
10 | 401 | – | C[C@H]1c2ccccc2CC[C@@H]1CC1=NCCN1.Cl | –
11 | 135 | 7.22 | C[C@@H]1c2ccccc2CC[C@@H]1CC1=NCCN1.Cl | –
12 | 32 | 7.43 | CC(C1=Cc2ccccc2CC1)C1=NCCN1.Cl (centres undefined) | –
13 | > 800 | – | CC1=C(CC2=NCC(C)N2)CCc2ccccc21.Cl (centres undefined) | pA2 [16]: inactive
14 | 6.9 | 7.71 | CC1=C(CC2=NCCN2)Cc2ccccc21.Cl | –

— ChEMBL document CHEMBL1123816, “Synthesis and antidepressant properties of novel 2-substituted 4,5-dihydro-1H-imidazole derivatives” (J Med Chem, 1987)
